The source made the active and inactive calls. The rule behind the calls is not given here.
Assays:
[1] = target: Gamma-aminobutyric acid receptor subunit alpha-6/beta-3 (Rattus norvegicus, UniProt P30191+P63079); assay: Displacement of [3H]EBOB from rat GABA-A receptor alpha6beta3 expressed in HEK293 cell membranes after 90 mins by liquid scintillation counting analysis
Procedure, shortened: (§1)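 Crude membranes from HEK 293 cells transiently Ca-phosphate-transfected with rat subunit cDNAs, harvested at 48 h. Membranes (150-200 µg protein) incubated with 3 nM [3H]EBOB in 50 mM Tris/citrate pH 7.3 plus 0.2 M NaCl. Compound up to 10 µM, final DMSO 0.1%, no GABA, 90 min at 21 °C. Bound radioligand collected by GF/C filtration and counted by scintillation.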

[2] = target: Gamma-aminobutyric acid receptor subunit alpha-6/beta-3/gamma-2 (Rattus norvegicus, UniProt P18508+P30191+P63079); assay: Displacement of [3H]EBOB from rat GABA-A receptor alpha6beta3gamma2 expressed in HEK293 cell membranes after 90 mins by liquid scintillation counting analysis; procedure, shortened: as §1
Sequence of Gamma-aminobutyric acid receptor subunit alpha-6/beta-3/gamma-2 (P18508 whole entry): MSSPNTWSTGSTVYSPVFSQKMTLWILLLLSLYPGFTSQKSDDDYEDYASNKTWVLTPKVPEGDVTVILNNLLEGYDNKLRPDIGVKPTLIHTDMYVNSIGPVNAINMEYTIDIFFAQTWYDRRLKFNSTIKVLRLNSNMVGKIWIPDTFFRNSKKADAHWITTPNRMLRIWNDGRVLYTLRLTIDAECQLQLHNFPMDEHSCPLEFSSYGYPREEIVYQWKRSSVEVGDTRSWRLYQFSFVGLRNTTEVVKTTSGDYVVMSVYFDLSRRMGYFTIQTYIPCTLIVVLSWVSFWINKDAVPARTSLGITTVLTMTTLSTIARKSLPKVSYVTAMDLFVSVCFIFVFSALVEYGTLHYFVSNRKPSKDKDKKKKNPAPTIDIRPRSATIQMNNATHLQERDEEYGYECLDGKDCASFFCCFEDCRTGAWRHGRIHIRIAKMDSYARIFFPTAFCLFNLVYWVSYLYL
Sequence of Gamma-aminobutyric acid receptor subunit alpha-6/beta-3/gamma-2 (P30191 whole entry): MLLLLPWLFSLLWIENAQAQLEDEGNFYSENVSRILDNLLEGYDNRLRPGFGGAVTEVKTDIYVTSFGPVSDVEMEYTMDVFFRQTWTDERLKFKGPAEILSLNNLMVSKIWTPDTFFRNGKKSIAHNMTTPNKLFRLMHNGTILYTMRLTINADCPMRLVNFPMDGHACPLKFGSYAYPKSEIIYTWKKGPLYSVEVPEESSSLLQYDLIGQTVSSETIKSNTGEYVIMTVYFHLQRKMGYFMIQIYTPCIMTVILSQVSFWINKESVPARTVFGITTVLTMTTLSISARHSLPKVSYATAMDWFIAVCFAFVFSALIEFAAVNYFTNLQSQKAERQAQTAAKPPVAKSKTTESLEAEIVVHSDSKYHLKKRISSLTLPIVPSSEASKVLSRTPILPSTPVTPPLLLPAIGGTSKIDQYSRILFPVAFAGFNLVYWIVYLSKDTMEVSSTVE
Sequence of Gamma-aminobutyric acid receptor subunit alpha-6/beta-3/gamma-2 (P63079 whole entry): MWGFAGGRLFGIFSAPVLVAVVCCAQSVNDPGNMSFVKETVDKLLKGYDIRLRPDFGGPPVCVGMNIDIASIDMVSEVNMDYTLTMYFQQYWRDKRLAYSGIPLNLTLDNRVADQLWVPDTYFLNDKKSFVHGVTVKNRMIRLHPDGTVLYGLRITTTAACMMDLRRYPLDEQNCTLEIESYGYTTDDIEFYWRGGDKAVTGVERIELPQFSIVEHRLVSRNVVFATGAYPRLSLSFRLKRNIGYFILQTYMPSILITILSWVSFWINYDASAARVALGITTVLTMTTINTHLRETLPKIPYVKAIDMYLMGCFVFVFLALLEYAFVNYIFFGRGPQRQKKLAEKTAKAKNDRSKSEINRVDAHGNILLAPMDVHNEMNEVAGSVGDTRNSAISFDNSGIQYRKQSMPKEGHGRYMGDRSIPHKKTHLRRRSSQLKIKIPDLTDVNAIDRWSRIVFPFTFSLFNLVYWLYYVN

[3] = target: Gamma-aminobutyric acid receptor subunit alpha-6/beta-3/delta (Rattus norvegicus, UniProt P18506+P30191+P63079); assay: Displacement of [3H]EBOB from rat GABA-A receptor alpha6beta3delta expressed in HEK293 cell membranes after 90 mins by liquid scintillation counting analysis; procedure, shortened: as §1
Sequence of Gamma-aminobutyric acid receptor subunit alpha-6/beta-3/delta (P18506 whole entry): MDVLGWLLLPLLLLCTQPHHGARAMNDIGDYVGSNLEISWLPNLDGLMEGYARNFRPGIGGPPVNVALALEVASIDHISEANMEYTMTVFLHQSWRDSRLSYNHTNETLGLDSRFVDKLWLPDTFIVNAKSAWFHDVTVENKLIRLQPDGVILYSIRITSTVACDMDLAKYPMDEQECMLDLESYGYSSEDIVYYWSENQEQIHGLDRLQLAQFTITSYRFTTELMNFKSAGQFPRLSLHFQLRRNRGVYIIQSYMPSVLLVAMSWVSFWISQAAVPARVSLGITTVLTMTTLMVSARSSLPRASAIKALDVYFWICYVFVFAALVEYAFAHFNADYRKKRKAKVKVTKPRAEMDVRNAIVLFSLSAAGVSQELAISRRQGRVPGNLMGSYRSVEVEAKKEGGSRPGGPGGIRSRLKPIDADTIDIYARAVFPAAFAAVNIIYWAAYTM
Sequence of Gamma-aminobutyric acid receptor subunit alpha-6/beta-3/delta (P30191 whole entry): as the sequence (P30191 whole entry) above
Sequence of Gamma-aminobutyric acid receptor subunit alpha-6/beta-3/delta (P63079 whole entry): as the sequence (P63079 whole entry) above

[4] = target: T1, Gamma-aminobutyric acid receptor subunit alpha-6/beta-3 (Rattus norvegicus) (UniProt P30191+P63079); assay: Displacement of [3H]EBOB from rat GABA-A receptor alpha6beta3 expressed in HEK293 cell membranes up to 10 uM after 90 mins by liquid scintillation counting analysis relative to control; procedure, shortened: as §1
[5] = target: T2, Gamma-aminobutyric acid receptor subunit alpha-6/beta-3/gamma-2 (Rattus norvegicus) (UniProt P18508+P30191+P63079); assay: Displacement of [3H]EBOB from rat GABA-A receptor alpha6beta3gamma2 expressed in HEK293 cell membranes up to 10 uM after 90 mins by liquid scintillation counting analysis relative to control; procedure, shortened: as §1
[6] = target: T3, Gamma-aminobutyric acid receptor subunit alpha-6/beta-3/delta (Rattus norvegicus) (UniProt P18506+P30191+P63079); assay: Displacement of [3H]EBOB from rat GABA-A receptor alpha6beta3delta expressed in HEK293 cell membranes up to 10 uM after 90 mins by liquid scintillation counting analysis relative to control; procedure, shortened: as §1
[7] = target: T3, Gamma-aminobutyric acid receptor subunit alpha-6/beta-3/delta (Rattus norvegicus); assay: Displacement of [3H]EBOB from rat GABA-A receptor alpha6beta3delta expressed in HEK293 cell membranes at 10 uM after 90 mins by liquid scintillation counting analysis relative to control; procedure, shortened: as §1
[8] = target: T1, Gamma-aminobutyric acid receptor subunit alpha-6/beta-3 (Rattus norvegicus); assay: Displacement of [3H]EBOB from rat GABA-A receptor alpha6beta3 expressed in HEK293 cell membranes at 10 uM after 90 mins by liquid scintillation counting analysis relative to control; procedure, shortened: as §1
[9] = target: T2, Gamma-aminobutyric acid receptor subunit alpha-6/beta-3/gamma-2 (Rattus norvegicus); assay: Displacement of [3H]EBOB from rat GABA-A receptor alpha6beta3gamma2 expressed in HEK293 cell membranes at 10 uM after 90 mins by liquid scintillation counting analysis relative to control; procedure, shortened: as §1
[10] = target: Gamma-aminobutyric acid receptor subunit alpha-1/beta-3/delta (Rattus norvegicus, UniProt P18506+P62813+P63079); assay: Modulation of rat […] GABA-A receptor alpha1beta3delta expressed in HEK293 cells in presence of GABA by patch-clamp assay; assay type: cell-based
Sequence of Gamma-aminobutyric acid receptor subunit alpha-1/beta-3/delta (P18506 whole entry): as the sequence (P18506 whole entry) above
Sequence of Gamma-aminobutyric acid receptor subunit alpha-1/beta-3/delta (P62813 whole entry): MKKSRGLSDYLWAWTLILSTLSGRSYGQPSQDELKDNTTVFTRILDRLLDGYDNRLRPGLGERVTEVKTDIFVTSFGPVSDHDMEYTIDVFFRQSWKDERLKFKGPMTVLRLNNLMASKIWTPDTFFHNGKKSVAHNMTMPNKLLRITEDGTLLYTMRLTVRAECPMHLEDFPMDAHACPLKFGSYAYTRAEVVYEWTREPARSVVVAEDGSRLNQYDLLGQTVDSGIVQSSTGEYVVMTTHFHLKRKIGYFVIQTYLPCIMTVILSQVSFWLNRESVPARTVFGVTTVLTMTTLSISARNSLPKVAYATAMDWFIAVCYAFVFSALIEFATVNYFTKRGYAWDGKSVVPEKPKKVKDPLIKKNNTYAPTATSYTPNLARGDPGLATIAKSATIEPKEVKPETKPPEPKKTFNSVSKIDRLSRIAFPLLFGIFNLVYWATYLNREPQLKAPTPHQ
Sequence of Gamma-aminobutyric acid receptor subunit alpha-1/beta-3/delta (P63079 whole entry): as the sequence (P63079 whole entry) above
Procedure, shortened: (§2)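 Rat GABA-A subunits were transiently co-transfected with eGFP into HEK293 cells on coverslips. Fluorescent cells were recorded by whole-cell patch clamp 48 h later; bath pH 7.4, KCl/KOH pipette pH 7.2. Compound was applied at increasing concentrations up to 10 µM with the receptor-specific GABA EC20. Peak currents were fitted logistically for EC50, Hill and % modulation, as mean ± S.E.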

[11] = target: Gamma-aminobutyric acid receptor subunit alpha-4/beta-3/delta (Rattus norvegicus, UniProt P18506+P28471+P63079); assay: Modulation of rat […] GABA-A receptor alpha4beta3delta expressed in HEK293 cells in presence of GABA by patch-clamp assay; assay type: cell-based; procedure, shortened: as §2
Sequence of Gamma-aminobutyric acid receptor subunit alpha-4/beta-3/delta (P18506 whole entry): as the sequence (P18506 whole entry) above
Sequence of Gamma-aminobutyric acid receptor subunit alpha-4/beta-3/delta (P28471 whole entry): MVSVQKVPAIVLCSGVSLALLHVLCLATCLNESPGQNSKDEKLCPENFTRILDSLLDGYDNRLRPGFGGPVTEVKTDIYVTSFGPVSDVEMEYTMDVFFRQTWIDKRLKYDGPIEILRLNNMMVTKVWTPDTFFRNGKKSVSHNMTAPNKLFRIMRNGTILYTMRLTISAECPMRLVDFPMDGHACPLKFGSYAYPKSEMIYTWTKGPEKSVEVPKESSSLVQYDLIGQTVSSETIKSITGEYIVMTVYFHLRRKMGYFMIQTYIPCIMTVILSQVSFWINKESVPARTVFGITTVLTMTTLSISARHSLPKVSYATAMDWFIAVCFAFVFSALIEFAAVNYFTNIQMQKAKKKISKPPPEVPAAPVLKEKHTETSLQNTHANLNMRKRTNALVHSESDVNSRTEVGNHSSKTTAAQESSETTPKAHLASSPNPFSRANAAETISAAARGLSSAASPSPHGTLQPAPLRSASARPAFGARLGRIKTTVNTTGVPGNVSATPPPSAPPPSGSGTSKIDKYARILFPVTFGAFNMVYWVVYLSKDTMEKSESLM
Sequence of Gamma-aminobutyric acid receptor subunit alpha-4/beta-3/delta (P63079 whole entry): as the sequence (P63079 whole entry) above

[12] = target: Gamma-aminobutyric acid receptor subunit alpha-1/beta-3/delta (Rattus norvegicus) (UniProt P18506+P62813+P63079); assay: Modulation of rat […] GABA-A receptor alpha1beta3delta expressed in HEK293 cells up to 10 uM in presence of GABA by patch-clamp assay relative to control; assay type: cell-based; procedure, shortened: as §2
[13] = target: Gamma-aminobutyric acid receptor subunit alpha-4/beta-3/delta (Rattus norvegicus) (UniProt P18506+P28471+P63079); assay: Modulation of rat […] GABA-A receptor alpha4beta3delta expressed in HEK293 cells up to 10 uM in presence of GABA by patch-clamp assay relative to control; assay type: cell-based; procedure, shortened: as §2
[14] = target: T1, Gamma-aminobutyric acid receptor subunit alpha-6/beta-3 (Rattus norvegicus); assay: Modulation of rat […] GABA-A receptor alpha6beta3 expressed in HEK293 cells up to 10 uM in presence of GABA by patch-clamp assay relative to control; assay type: cell-based; procedure, shortened: as §2
[15] = target: Gamma-aminobutyric acid receptor subunit alpha-4/beta-3/gamma-2 (Rattus norvegicus) (UniProt P18508+P28471+P63079); assay: Modulation of rat eGFP-fused GABA-A receptor alpha4beta3gamma2 expressed in HEK293 cells at <=1 uM in presence of GABA by patch-clamp assay relative to control; assay type: cell-based
[16] = target: T2, Gamma-aminobutyric acid receptor subunit alpha-6/beta-3/gamma-2 (Rattus norvegicus); assay: Modulation of rat eGFP-fused GABA-A receptor alpha6beta3gamma2 expressed in HEK293 cells at <= 1 uM in presence of GABA by patch-clamp assay relative to control; assay type: cell-based
[17] = target: Gamma-aminobutyric acid receptor subunit alpha-1/beta-3 (Rattus norvegicus) (UniProt P62813+P63079); assay: Modulation of rat […] GABA-A receptor alpha1beta3 expressed in HEK293 cells at <= 10 uM in presence of GABA by patch-clamp assay relative to control; assay type: cell-based
Procedure, shortened: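 Whole-cell patch clamp on eGFP-co-transfected HEK 293 cells expressing rat subunits, recorded 48 h post-transfection. KCl/KOH-based pipette solution, pH 7.2. Rising compound concentrations up to 10 µM co-applied with the receptor-specific GABA EC20. Peak currents fitted to a logistic function giving EC50, Hill coefficient and % modulation, mean ± S.E. of n experiments.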

[18] = target: Gamma-aminobutyric acid receptor subunit alpha-1/beta-3/gamma-2 (Rattus norvegicus) (UniProt P18508+P62813+P63079); assay: Modulation of rat eGFP-fused GABA-A receptor alpha1beta3gamma2 expressed in HEK293 cells at <= 1 uM in presence of GABA by patch-clamp assay relative to control; assay type: cell-based
[19] = target: Gamma-aminobutyric acid receptor subunit alpha-4/beta-3 (Rattus norvegicus) (UniProt P28471+P63079); assay: Modulation of rat eGFP-fused GABA-A receptor alpha4beta3 expressed in HEK293 cells at <= 1 uM in presence of GABA by patch-clamp assay relative to control; assay type: cell-based

Sequence of Gamma-aminobutyric acid receptor subunit alpha-6/beta-3 (P30191 whole entry): as the sequence (P30191 whole entry) above
Sequence of Gamma-aminobutyric acid receptor subunit alpha-6/beta-3 (P63079 whole entry): as the sequence (P63079 whole entry) above

Compound CCCCOc1ccc(C(=O)Nc2c(-c3cccs3)nc3c(Br)cc(Br)cn23)cc1 has an IC50 [1] of 2500 nM, an IC50 [2] of 5510 nM and an IC50 [3] of 860 nM. It also gave an Imax [4] of 46%, an Imax [5] of 24% and an Imax [6] of 71%.
For O=C(Nc1c(-c2cccs2)nc2c(Br)cc(Br)cn12)c1ccc(OCCCF)cc1, the IC50 [3] was 1000 nM, the inhibition [4] was “inactive” and the inhibition [5] was “inactive”. For the same compound, the Imax [6] was 38%.
In the case of O=C(Nc1c(-c2cccs2)nc2c(Br)cc(Br)cn12)c1ccc(OCCF)cc1, the Imax [7] is reported as 37%, the inhibition [8] is reported as “inactive” and the Imax [9] is reported as 15%.
O=C(Nc1c(-c2cccs2)nc2ccccn12)c1ccc(Cl)cc1 was tested, and the Imax [7] was 20%, the EC50 [10] was 860 nM and the EC50 [11] was 970 nM. The Activity [12] was 213%, the Activity [13] was 231% and the Activity [14] was 588%. For the same compound, the Activity [15] was “inactive”, the Activity [16] was “inactive” and the Activity [17] was “inactive”. For the same compound, the Activity [18] was “inactive” and the Activity [19] was “inactive”.

— ChEMBL document CHEMBL4190374, “Structure-Function Evaluation of Imidazopyridine Derivatives Selective for δ-Subunit-Containing γ-Aminobutyric Acid Type A (GABAA) Receptors” (J Med Chem, 2018)
